In ChEMBL document CHEMBL1153264, “(1,2,3-Triazol-4-yl)benzenamines: synthesis and activity against VEGF receptors 1 and 2” (Bioorg Med Chem Lett, 2009):

Experiments:
[1] = target: T1, Vascular endothelial growth factor receptor 2 (Homo sapiens, UniProt P35968); test: Inhibition of VEGFR2 by HTRF assay in presence of 2 uM ATP
In short: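 HTRF kinase assay with KDR enzyme (3–4 ng) and biotinylated pGAT substrate. ATP added to start, 45 min at RT. Stopped with EDTA/KF buffer plus Eu-cryptate anti-phosphotyrosine antibody, 2 h RT, then HTRF read. IC50 from 10-point log concentration curves, mean of at least two duplicate runs.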

[2] = target: Vascular endothelial growth factor receptor 1 (Homo sapiens, UniProt P17948); test: Inhibition of VEGFR1 by HTRF assay
[3] = target: T1, Vascular endothelial growth factor receptor 2; test: Inhibition of VEGF-induced phosphorylation of VEGFR2 by cell-based ELISA
[4] = target: Insulin-like growth factor 1 receptor (Homo sapiens) (UniProt P08069); test: Inhibition of IGF1R at 10 uM
[5] = target: Insulin receptor (Homo sapiens) (UniProt P06213); test: Inhibition of IR at 10 uM
[6] = target: Fibroblast growth factor receptor 1 (Homo sapiens) (UniProt P11362); test: Inhibition of FGFR1 at 10 uM
[7] = target: Receptor-type tyrosine-protein kinase FLT3 (Homo sapiens) (UniProt P36888); test: Inhibition of Flt3 at 10 uM
[8] = target: Epidermal growth factor receptor (Homo sapiens) (UniProt P00533); test: Inhibition of EGFR at 10 uM
Epidermal growth factor receptor (Homo sapiens), sequence (P00533 whole entry): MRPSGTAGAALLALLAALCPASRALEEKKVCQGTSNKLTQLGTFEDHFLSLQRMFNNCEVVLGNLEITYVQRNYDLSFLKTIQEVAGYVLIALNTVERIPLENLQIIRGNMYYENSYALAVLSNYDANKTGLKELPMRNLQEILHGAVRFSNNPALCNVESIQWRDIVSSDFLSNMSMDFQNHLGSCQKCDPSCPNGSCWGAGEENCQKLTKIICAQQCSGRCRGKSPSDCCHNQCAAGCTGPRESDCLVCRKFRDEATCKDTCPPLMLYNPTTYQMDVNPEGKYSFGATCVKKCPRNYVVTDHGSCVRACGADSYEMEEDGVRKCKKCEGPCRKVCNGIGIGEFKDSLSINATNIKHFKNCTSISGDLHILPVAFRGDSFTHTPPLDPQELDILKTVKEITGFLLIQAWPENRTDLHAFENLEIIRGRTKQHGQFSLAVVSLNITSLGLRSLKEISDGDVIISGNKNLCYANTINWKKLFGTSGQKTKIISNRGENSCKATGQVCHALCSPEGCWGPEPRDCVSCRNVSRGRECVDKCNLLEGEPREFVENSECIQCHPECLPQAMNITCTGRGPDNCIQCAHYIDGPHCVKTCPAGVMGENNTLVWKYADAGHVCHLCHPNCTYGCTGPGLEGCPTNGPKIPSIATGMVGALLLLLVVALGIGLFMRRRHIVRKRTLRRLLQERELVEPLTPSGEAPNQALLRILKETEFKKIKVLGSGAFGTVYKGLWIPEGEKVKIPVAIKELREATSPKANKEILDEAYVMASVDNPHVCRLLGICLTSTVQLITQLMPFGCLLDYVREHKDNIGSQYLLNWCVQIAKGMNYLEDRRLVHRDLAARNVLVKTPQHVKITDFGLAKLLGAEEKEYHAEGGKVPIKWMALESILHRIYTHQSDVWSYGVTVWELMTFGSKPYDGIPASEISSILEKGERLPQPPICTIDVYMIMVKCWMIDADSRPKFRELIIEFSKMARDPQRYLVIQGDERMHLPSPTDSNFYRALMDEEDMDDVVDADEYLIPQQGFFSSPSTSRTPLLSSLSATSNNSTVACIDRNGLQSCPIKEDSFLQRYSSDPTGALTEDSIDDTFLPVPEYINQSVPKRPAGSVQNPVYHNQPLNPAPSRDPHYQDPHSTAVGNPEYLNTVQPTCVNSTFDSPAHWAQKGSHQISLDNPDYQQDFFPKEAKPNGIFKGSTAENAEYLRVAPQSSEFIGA

[9] = target: Receptor tyrosine-protein kinase erbB-2 (Homo sapiens) (UniProt P04626); test: Inhibition of ErbB2 at 10 uM
Receptor tyrosine-protein kinase erbB-2 (Homo sapiens), sequence (P04626 whole entry): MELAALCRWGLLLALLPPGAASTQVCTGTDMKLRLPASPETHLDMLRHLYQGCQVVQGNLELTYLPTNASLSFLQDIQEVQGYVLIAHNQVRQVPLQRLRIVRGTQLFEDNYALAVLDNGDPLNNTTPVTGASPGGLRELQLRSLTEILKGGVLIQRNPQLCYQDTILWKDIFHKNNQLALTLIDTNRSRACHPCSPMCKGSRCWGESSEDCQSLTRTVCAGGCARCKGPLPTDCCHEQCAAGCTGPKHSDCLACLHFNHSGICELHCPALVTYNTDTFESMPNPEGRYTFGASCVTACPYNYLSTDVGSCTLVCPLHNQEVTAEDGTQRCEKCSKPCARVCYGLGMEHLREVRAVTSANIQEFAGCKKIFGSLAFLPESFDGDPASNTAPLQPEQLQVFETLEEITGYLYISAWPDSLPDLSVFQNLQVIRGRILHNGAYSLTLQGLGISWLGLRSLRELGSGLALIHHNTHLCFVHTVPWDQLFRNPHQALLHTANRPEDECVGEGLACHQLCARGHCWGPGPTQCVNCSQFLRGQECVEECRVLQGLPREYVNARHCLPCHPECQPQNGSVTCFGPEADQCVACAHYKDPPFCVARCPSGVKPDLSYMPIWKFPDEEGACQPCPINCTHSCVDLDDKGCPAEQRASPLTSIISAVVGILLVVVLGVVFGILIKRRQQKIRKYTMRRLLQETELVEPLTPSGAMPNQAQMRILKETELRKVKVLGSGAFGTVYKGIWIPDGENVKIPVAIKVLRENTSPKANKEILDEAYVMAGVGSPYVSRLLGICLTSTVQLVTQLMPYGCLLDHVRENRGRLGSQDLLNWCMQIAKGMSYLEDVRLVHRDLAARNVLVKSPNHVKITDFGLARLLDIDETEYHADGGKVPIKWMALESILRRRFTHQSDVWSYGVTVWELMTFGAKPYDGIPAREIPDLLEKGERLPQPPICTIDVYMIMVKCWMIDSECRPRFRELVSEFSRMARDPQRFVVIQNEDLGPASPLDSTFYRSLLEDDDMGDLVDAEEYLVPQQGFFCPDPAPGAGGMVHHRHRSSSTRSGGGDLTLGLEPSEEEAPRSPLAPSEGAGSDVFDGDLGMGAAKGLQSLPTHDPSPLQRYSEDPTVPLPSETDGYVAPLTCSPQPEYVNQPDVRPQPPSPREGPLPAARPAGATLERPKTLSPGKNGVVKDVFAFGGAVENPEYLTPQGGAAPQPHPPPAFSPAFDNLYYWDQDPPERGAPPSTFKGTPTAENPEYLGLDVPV

[10] = target: Hepatocyte growth factor receptor (Homo sapiens) (UniProt P08581); test: Inhibition of c-Met at 10 uM
Hepatocyte growth factor receptor (Homo sapiens), sequence (P08581 whole entry): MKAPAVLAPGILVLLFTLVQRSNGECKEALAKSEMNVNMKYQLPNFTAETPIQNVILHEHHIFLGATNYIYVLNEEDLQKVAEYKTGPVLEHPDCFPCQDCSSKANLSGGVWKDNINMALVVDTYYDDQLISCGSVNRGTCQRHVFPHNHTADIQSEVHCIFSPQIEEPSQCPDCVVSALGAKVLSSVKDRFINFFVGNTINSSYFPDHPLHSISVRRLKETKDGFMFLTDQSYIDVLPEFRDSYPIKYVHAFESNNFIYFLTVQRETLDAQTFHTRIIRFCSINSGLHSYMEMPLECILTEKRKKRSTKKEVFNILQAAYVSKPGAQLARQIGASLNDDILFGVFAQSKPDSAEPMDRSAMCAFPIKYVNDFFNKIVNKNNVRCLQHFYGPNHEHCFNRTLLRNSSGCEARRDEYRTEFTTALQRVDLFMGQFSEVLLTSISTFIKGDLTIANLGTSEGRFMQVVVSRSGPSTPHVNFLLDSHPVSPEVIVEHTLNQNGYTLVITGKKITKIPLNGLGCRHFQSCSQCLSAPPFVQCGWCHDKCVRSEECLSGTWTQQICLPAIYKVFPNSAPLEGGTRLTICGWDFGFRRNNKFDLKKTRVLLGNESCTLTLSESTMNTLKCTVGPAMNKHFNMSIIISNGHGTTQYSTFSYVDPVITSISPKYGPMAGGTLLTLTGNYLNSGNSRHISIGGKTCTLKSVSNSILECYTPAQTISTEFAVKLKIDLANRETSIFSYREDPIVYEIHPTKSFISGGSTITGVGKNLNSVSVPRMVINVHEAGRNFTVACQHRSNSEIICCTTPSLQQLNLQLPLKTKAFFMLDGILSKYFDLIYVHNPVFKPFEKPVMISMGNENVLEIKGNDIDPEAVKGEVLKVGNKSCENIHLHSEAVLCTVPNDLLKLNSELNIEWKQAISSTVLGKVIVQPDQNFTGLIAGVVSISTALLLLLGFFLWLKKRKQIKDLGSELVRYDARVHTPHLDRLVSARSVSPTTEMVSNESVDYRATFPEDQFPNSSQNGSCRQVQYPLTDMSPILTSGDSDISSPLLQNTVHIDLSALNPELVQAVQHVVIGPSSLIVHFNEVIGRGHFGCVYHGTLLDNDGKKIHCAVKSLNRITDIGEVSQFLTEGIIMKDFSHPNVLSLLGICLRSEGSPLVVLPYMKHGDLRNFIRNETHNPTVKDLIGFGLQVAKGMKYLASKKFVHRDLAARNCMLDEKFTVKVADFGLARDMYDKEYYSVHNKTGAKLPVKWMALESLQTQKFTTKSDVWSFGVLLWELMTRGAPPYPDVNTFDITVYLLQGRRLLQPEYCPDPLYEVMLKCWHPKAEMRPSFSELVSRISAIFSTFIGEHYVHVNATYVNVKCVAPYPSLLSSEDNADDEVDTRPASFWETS

[11] = target: Macrophage-stimulating protein receptor (Homo sapiens) (UniProt Q04912); test: Inhibition of Ron at 10 uM
[12] = Inhibition of PKA at 10 uM
[13] = target: Glycogen synthase kinase-3 beta (Homo sapiens) (UniProt P49841); test: Inhibition of GSK3-beta at 10 uM
[14] = target: Bcr/Abl fusion protein (Homo sapiens) (UniProt P00519+P11274); test: Inhibition of Bcr-Abl at 10 uM; type: protein assay
[15] = Inhibition of Bcr-Abl T315 mutant at 10 uM
[16] = target: Cyclin-dependent kinase 1 (Homo sapiens) (UniProt P06493); test: Inhibition of Cdk1 at 10 uM
Cyclin-dependent kinase 1 (Homo sapiens), sequence (P06493 whole entry, looked up): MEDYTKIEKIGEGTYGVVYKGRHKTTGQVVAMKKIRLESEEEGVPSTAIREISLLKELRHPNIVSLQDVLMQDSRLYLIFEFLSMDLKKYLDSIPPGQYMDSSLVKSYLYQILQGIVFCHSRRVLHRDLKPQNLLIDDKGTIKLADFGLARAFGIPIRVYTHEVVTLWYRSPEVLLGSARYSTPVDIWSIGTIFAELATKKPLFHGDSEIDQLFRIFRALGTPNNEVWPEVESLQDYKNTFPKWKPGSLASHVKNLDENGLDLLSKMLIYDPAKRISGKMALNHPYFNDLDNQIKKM

[17] = target: Cyclin-dependent kinase 2 (Homo sapiens) (UniProt P24941); test: Inhibition of Cdk2 at 10 uM
[18] = target: Proto-oncogene tyrosine-protein kinase Src (Homo sapiens) (UniProt P12931); test: Inhibition of Src at 10 uM
Proto-oncogene tyrosine-protein kinase Src (Homo sapiens), sequence (P12931 2-536 limits assumed): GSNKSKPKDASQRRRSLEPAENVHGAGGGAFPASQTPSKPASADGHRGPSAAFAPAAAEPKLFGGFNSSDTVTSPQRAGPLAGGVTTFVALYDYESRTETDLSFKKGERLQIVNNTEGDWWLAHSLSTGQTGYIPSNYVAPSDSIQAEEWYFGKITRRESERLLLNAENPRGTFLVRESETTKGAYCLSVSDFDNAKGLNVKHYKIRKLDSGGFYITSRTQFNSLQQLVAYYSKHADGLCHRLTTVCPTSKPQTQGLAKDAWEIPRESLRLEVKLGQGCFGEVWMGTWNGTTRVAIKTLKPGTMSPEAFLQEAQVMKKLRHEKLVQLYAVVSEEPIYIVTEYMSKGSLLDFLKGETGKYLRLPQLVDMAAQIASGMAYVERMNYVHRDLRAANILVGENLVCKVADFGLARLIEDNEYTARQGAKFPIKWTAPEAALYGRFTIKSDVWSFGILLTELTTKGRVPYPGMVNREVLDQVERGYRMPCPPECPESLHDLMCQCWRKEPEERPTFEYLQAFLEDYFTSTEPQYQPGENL

[19] = target: T2, Aurora kinase A (Homo sapiens) (UniProt O14965); test: Inhibition of Aurora A at 10 uM
T2 sequence (whole entry): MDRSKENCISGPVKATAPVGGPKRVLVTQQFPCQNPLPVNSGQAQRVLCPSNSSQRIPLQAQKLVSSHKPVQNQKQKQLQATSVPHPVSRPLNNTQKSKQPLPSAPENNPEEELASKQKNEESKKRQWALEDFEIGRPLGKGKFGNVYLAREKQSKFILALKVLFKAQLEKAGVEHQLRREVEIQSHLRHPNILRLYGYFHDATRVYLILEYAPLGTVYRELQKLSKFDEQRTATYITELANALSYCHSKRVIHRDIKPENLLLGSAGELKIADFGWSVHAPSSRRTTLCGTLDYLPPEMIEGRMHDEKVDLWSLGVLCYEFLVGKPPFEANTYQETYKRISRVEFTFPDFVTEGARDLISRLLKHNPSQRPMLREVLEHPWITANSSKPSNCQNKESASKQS

[20] = target: Aurora kinase B (Homo sapiens) (UniProt Q96GD4); test: Inhibition of Aurora B at 10 uM
Aurora kinase B (Homo sapiens), sequence (Q96GD4 whole entry): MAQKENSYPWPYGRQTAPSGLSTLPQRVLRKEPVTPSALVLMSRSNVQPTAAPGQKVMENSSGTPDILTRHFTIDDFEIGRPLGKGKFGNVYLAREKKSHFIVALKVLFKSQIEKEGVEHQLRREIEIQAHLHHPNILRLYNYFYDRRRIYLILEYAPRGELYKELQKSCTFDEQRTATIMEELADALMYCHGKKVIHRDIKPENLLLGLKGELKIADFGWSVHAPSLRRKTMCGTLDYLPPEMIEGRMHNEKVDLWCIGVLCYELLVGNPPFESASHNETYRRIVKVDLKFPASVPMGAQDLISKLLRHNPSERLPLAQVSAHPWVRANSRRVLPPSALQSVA

[21] = target: Serine/threonine-protein kinase PLK1 (Homo sapiens) (UniProt P53350); test: Inhibition of Plk1 at 10 uM

| SMILES | IC50 [1] [µM] | IC50 [2] [µM] | IC50 [3] [µM] | inhibition [4] [%] | inhibition [5] [%] | inhibition [6] [%] | inhibition [7] [%] | inhibition [8] [%] | inhibition [9] [%] | inhibition [10] [%] | inhibition [11] [%] | inhibition [12] [%] | inhibition [13] [%] | inhibition [14] [%] | inhibition [15] [%] | inhibition [16] [%] | inhibition [17] [%] | inhibition [18] [%] | inhibition [19] [%] | inhibition [20] [%] | other results |
| --- | --- | --- | --- | --- | --- | --- | --- | --- | --- | --- | --- | --- | --- | --- | --- | --- | --- | --- | --- | --- | --- |
| CC(C)(C)c1cccc(-n2cc(-c3ccccc3NCc3ccncc3)nn2)c1 | 0.27 | 0.25 | 0.33 | < 30 | < 30 | < 30 | < 30 | < 30 | < 30 | < 30 | < 30 | < 30 | < 30 | < 30 | < 30 | < 30 | < 30 | < 30 | < 30 | < 30 | inhibition [21]: < 30% |
| FC(F)(F)Oc1cccc(-n2cc(-c3ccccc3NCc3ccncc3)nn2)c1 | 0.066 | 0.072 | 0.085 | < 30 | < 30 | < 30 | < 30 | < 30 | < 30 | < 30 | < 30 | < 30 | < 30 | < 30 | < 30 | < 30 | < 30 | < 30 | < 30 | < 30 | inhibition [21]: < 30% |
| Clc1cccc(-n2cc(-c3ccccc3NCc3ccccn3)nn2)c1 | > 10 | > 10 | > 10 | < 30 | < 30 | < 30 | < 30 | < 30 | < 30 | < 30 | < 30 | < 30 | < 30 | < 30 | < 30 | < 30 | < 30 | < 30 | < 30 | < 30 | inhibition [21]: < 30% |
| Clc1cccc(-n2cc(-c3ccccc3NCc3c[nH]cn3)nn2)c1 | > 10 | > 10 | > 10 | < 30 | < 30 | < 30 | < 30 | < 30 | < 30 | < 30 | < 30 | < 30 | < 30 | < 30 | < 30 | < 30 | < 30 | < 30 | < 30 | < 30 | inhibition [21]: < 30% |
| FC(F)(F)Oc1ccc(-n2cc(-c3ccccc3NCc3ccncc3)nn2)cc1 | 1.22 | 1.13 | 3.11 | < 30 | < 30 | < 30 | < 30 | < 30 | < 30 | < 30 | < 30 | < 30 | < 30 | < 30 | < 30 | < 30 | < 30 | < 30 | < 30 | < 30 | inhibition [21]: < 30% |
| Clc1cccc(-n2cc(-c3ccccc3NCc3cccnc3)nn2)c1 | 4.23 | > 10 | > 10 | < 30 | < 30 | < 30 | < 30 | < 30 | < 30 | < 30 | < 30 | < 30 | < 30 | < 30 | < 30 | < 30 | < 30 | < 30 | < 30 | < 30 | inhibition [21]: < 30% |
| Cc1ccc(-n2cc(-c3ccccc3NCc3ccncc3)nn2)cc1C(F)(F)F | 0.14 | 0.11 | 0.18 | < 30 | < 30 | < 30 | < 30 | < 30 | < 30 | < 30 | < 30 | < 30 | < 30 | < 30 | < 30 | < 30 | < 30 | < 30 | < 30 | < 30 | inhibition [21]: < 30% |
| FC(F)(F)c1cccc(-n2cc(-c3ccccc3NCc3ccccn3)nn2)c1 | > 10 | > 10 | > 10 | < 30 | < 30 | < 30 | < 30 | < 30 | < 30 | < 30 | < 30 | < 30 | < 30 | < 30 | < 30 | < 30 | < 30 | < 30 | < 30 | < 30 | inhibition [21]: < 30% |
| c1ccc(-c2cn(-c3ccc4[nH]ncc4c3)nn2)c(NCc2ccncc2)c1 | 0.68 | 0.65 | 2.33 | < 30 | < 30 | < 30 | < 30 | < 30 | < 30 | < 30 | < 30 | < 30 | < 30 | < 30 | < 30 | < 30 | < 30 | < 30 | < 30 | < 30 | inhibition [21]: < 30% |
| FC(F)(F)c1ccc(-n2cc(-c3ccccc3NCc3ccncc3)nn2)cc1 | 0.59 | 0.66 | 1.92 | < 30 | < 30 | < 30 | < 30 | < 30 | < 30 | < 30 | < 30 | < 30 | < 30 | < 30 | < 30 | < 30 | < 30 | < 30 | < 30 | < 30 | inhibition [21]: < 30% |
| Clc1ccc(-n2cc(-c3ccccc3NCc3ccncc3)nn2)cc1 | 0.39 | 0.13 | 0.27 | < 30 | < 30 | < 30 | < 30 | < 30 | < 30 | < 30 | < 30 | < 30 | < 30 | < 30 | < 30 | < 30 | < 30 | < 30 | < 30 | < 30 | inhibition [21]: < 30% |
